# Experimental data collected from several papers.
# Each line is one published result; the experiments were not run side by side.
# Cell line: WI-38
# Read-out: cell growth or viability
Structure (SMILES),assay,conditions,measurement,result
Cc1nc(Nc2ncc(C(=O)Nc3c(C)cccc3Cl)s2)cc(N2CCN(CCO)CC2)n1,MTT,72 h,EC50,0.7 µM
Cc1cccc(-n2ncc(Br)c(Br)c2=O)c1,resazurin,96 h,IC50,2.61 µM
CN(C)CCCOc1cc(NC(=O)c2cc(Cl)cc(C(=O)Nc3cc(OCCCN(C)C)c4ccccc4n3)n2)nc2ccccc12,ATP luminescence,72 h,IC50,3.6 µM
COc1cc(Nc2nc(C#N)cc3c(-c4ccccc4)n[nH]c23)cc(OC)c1OC,MTS,48 h,IC50,> 10 µM
CS(=O)(=O)CCNCc1ccc(-c2ccc3ncnc(Nc4ccc(OCc5cccc(F)c5)c(Cl)c4)c3c2)o1,MTT,72 h,EC50,32 µM
CN(C)CCCOc1cc(NC(=O)c2cccc(C(=O)Nc3cc(OCCCN(C)C)c4ccccc4n3)n2)nc2ccccc12,ATP luminescence,72 h,IC50,2.1 µM
c1ccc(CNCc2cc3c(-c4ccccc4)n[nH]c3c(Nc3ccccc3)n2)cc1,MTS,48 h,IC50,8.2 µM
C#CCOc1cc(C(=O)Nc2cc(OCCN)c3ccccc3n2)nc(C(=O)Nc2cc(OCCN)c3ccccc3n2)c1,ATP luminescence,72 h,IC50,4 µM
C=C(c1ccc(C(=O)O)cc1)c1cc2c(cc1C)C(C)(C)CCC2(C)C,MTT,72 h,EC50,76 µM
N#Cc1cc2c(-c3ccccc3)n[nH]c2c(Nc2ccccc2)n1,MTS,48 h,IC50,> 10 µM
